Measurements published in ChEMBL document CHEMBL1125581 (J Med Chem, 1991).
pKi: −log10 of the molar value.

Legend:
[1] = molecular target: T1, Muscarinic acetylcholine receptor M1 (Rattus norvegicus, UniProt P08482); assay: Inhibition of binding of [3H]N-methylscopolamine to muscarinic acetylcholine receptor M1 of transfected rat A9L cells.; format: cell-based
T1 sequence (P08482 whole entry): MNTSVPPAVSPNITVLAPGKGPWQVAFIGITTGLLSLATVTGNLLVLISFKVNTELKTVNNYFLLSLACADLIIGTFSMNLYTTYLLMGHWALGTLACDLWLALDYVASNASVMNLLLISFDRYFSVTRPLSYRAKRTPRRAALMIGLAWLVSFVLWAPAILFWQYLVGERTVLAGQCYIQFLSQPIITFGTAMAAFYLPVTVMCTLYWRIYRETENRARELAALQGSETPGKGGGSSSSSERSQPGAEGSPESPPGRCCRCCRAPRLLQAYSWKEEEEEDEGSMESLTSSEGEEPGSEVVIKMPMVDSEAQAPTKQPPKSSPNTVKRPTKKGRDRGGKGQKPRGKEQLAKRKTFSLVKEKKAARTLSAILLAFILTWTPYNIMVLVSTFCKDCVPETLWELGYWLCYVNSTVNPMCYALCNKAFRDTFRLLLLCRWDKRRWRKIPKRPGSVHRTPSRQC

[2] = molecular target: T2, Muscarinic acetylcholine receptor M2 (Rattus norvegicus, UniProt P10980); assay: Inhibition of binding of [3H]N-methylscopolamine to muscarinic acetylcholine receptor M2 of rat heart tissue membrane.; format: tissue-based
T2 sequence (P10980 whole entry): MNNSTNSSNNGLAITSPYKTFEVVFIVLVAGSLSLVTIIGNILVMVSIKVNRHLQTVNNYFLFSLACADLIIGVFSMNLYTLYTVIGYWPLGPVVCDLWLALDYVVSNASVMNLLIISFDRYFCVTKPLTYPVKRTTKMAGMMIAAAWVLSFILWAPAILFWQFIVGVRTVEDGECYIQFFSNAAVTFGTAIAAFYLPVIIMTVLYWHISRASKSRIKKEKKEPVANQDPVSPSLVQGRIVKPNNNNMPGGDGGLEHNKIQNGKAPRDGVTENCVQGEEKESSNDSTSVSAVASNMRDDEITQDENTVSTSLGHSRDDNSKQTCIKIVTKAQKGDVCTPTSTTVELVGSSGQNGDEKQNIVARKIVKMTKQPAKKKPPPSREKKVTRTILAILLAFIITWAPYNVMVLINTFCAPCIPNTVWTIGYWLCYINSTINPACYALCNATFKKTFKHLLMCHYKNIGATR
Summary of the method: (§1)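 Rat heart membranes (150–300 μg protein) incubated 90 min at 37 °C in DMEM-Hepes with 0.5 nM [3H]NMS and varied unlabeled analogue concentrations. Bound radioligand collected by rapid GF/B filtration, washed with ice-cold 0.9% NaCl, and scintillation counted. Nonspecific binding with 1 μM atropine subtracted. Ki values come from one to three determinations, each in triplicate.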

[3] = molecular target: T1, Muscarinic acetylcholine receptor M1; assay: The compound was tested for the inhibition of binding of [3H]N-Methyl-scopolamine to muscarinic acetylcholine receptor M1 of transfected A9L cells.; format: cell-based
Summary of the method: (§2)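 Confluent A9L (transfected m1/m3) or NG108-15 (m4) cultures were lysed in 2 mM Tris-HCl pH 7.1/1 mM EDTA, 30 min, 2 °C, then homogenized. Crude membranes were spun at 50000g. Membranes (150–300 μg protein) were incubated with 0.5 nM [3H]NMS and varied analogue in DMEM-Hepes for 90 min at 37 °C, then filtered. Nonspecific binding was set with 1 μM atropine. Ki values are from 1–3 triplicate determinations.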

[4] = molecular target: Muscarinic acetylcholine receptor M3 (Rattus norvegicus, UniProt P08483); assay: Inhibition of binding of [3H]N-methylscopolamine to muscarinic acetylcholine receptor M3 of transfected rat A9L cells.; format: cell-based
Sequence of Muscarinic acetylcholine receptor M3 (P08483 whole entry): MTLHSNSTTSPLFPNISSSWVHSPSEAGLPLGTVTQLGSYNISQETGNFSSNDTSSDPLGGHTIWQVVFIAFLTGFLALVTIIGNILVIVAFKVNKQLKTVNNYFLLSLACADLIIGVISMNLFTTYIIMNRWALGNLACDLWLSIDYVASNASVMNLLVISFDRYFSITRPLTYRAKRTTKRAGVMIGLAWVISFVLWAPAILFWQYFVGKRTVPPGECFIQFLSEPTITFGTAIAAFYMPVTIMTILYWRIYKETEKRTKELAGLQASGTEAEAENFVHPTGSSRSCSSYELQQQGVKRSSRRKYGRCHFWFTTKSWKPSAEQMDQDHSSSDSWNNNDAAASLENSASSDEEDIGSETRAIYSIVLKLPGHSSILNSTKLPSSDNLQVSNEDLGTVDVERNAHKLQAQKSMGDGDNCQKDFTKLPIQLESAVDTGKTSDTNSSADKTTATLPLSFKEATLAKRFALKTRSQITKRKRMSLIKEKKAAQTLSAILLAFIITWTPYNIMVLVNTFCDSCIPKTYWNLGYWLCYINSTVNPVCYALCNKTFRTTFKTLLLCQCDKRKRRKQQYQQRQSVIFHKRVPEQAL

[5] = molecular target: T3, Muscarinic acetylcholine receptor M4 (Rattus norvegicus, UniProt P08485); assay: Inhibition of binding of [3H]N-Methyl-scopolamine to muscarinic acetylcholine receptor M4 of rat […] NG108-15 cells; format: cell-based
T3 sequence (P08485 whole entry): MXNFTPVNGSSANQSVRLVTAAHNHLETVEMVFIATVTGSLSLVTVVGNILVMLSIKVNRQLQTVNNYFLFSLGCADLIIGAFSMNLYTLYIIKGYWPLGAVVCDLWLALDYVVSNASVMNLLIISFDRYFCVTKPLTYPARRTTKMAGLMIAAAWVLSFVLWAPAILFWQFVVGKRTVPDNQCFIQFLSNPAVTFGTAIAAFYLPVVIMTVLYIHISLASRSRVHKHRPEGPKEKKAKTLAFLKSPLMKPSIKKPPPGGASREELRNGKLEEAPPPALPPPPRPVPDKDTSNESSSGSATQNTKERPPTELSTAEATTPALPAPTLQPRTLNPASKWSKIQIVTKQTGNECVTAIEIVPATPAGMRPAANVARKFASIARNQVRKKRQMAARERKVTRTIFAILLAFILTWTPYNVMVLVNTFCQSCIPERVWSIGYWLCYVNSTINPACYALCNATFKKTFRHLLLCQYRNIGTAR

[6] = molecular target: T2, Muscarinic acetylcholine receptor M2; assay: Inhibition of binding of [3H]N-Methyl-scopolamine to Muscarinic acetylcholine receptor M2 of rat heart tissue membranes.; format: cell membranes, Membrane; summary of the method: as §1
[7] = molecular target: T1, Muscarinic acetylcholine receptor M1; assay: Inhibition of binding of [3H]N-Methyl-scopolamine to Muscarinic acetylcholine receptor M1 of transfected A9L cells.; format: cell-based; summary of the method: as §2

pKi [1] | pKi [2] | pKi [3] | pKi [4] | pKi [5] | pKi [6] | pKi [7] | SMILES
5.41 | 5.29 | – | – | – | – | – | NCCCN1CCN(CC(=O)N2c3ccccc3C(=O)Nc3cccnc32)CC1
– | – | 5.05 | – | – | – | – | CN1CCN(CC(=O)N2c3ccccc3C(=O)N(CCCCCCC#N)c3cccnc32)CC1
5.02 | 5.20 | – | 4.94 | – | – | – | NCCCC(=O)NCCN1CCN(CC(=O)N2c3ccccc3C(=O)Nc3cccnc32)CC1
5.86 | 6.02 | – | 5.44 | 5.98 | – | – | NCCNC(=O)c1ccc(CN2CCN(CC(=O)N3c4ccccc4C(=O)Nc4cccnc43)CC2)cc1
< 4.52 | – | – | < 4.52 | – | – | – | CC(=O)NCCNS(=O)(=O)c1ccc2c(c1)C(=O)Nc1cccnc1N2C(=O)CN1CCN(C)CC1
5.77 | 5.96 | – | 5.46 | – | – | – | CC(C)(C)OC(=O)NCCCCNC(=O)c1ccc(CN2CCN(CC(=O)N3c4ccccc4C(=O)Nc4cccnc43)CC2)cc1
< 4.00 | < 4.00 | – | < 4.00 | < 4.00 | – | – | CS(=O)(=O)N1CCN(CC(=O)N2c3ccccc3C(=O)Nc3cccnc32)CC1
– | – | – | – | – | 7.66 | 8.48 | COc1ccccc1CNCCCCCCCCCCN1CCN(CC(=O)N2c3ccccc3C(=O)Nc3cccnc32)CC1
7.22 | 7.70 | – | – | – | – | – | O=C1Nc2cccnc2N(C(=O)CN2CCN(CCCCCN3C(=O)c4ccccc4C3=O)CC2)c2ccccc21
< 4.52 | < 4.52 | – | < 4.52 | – | – | – | CN1CCN(CC(=O)N2c3ccc(S(N)(=O)=O)cc3C(=O)Nc3cccnc32)CC1
– | 5.60 | – | – | – | – | – | CC(C)(C)OC(=O)NCCNC(=O)c1ccc(CN2CCN(CC(=O)N3c4ccccc4C(=O)Nc4cccnc43)CC2)cc1
6.77 | 7.05 | – | 6.92 | 6.68 | – | – | O=C1Nc2cccnc2N(C(=O)CN2CCN(CCCCN3C(=O)c4ccccc4C3=O)CC2)c2ccccc21
– | – | – | – | – | 7.87 | 8.52 | CCN(CC)CCCCCCCCCCN1CCN(CC(=O)N2c3ccccc3C(=O)Nc3cccnc32)CC1
< 4.52 | – | – | < 4.52 | – | – | – | CN1CCN(CC(=O)N2c3ccc(S(=O)(=O)NCCN)cc3C(=O)Nc3cccnc32)CC1
< 4.00 | < 4.00 | – | < 4.00 | < 4.00 | – | – | O=C1Nc2cccnc2N(C(=O)CN2CCN(C(=S)Nc3ccccc3)CC2)c2ccccc21
– | – | – | – | – | 7.74 | 7.74 | O=C1Nc2cccnc2N(C(=O)CN2CCN(CCCCCCN3C(=O)c4ccccc4C3=O)CC2)c2ccccc21
8.74 | 7.30 | – | 8.16 | 7.76 | – | – | Cc1scc2c1N(C(=O)CN1CCN(C)CC1)c1ccccc1NC2=O [TELENZEPINE]
5.02 | 5.05 | – | 4.97 | – | – | – | CC(=O)NCCCC(=O)NCCN1CCN(CC(=O)N2c3ccccc3C(=O)Nc3cccnc32)CC1
5.88 | 5.87 | – | – | – | – | – | NCCCCCCN1CCN(CC(=O)N2c3ccccc3C(=O)Nc3cccnc32)CC1
5.74 | 6.08 | – | – | – | – | – | O=C1Nc2cccnc2N(C(=O)CN2CCN(CCCN3C(=O)c4ccccc4C3=O)CC2)c2ccccc21
5.32 | 5.48 | – | 5.39 | – | – | – | CC(C)(C)OC(=O)NCCCC(=O)NCCN1CCN(CC(=O)N2c3ccccc3C(=O)Nc3cccnc32)CC1
5.36 | – | – | 5.36 | – | – | – | CN1CCN(CC(=O)N2c3cc(CO)ccc3C(=O)Nc3cccnc32)CC1

pKi [1] | pKi [2] | pKi [3] | pKi [4] | pKi [5] | pKi [6] | pKi [7] | SMILES
– | – | – | – | – | 7.30 | 7.28 | CC(=O)NCCCCCCCCCN1CCN(CC(=O)N2c3ccccc3C(=O)Nc3cccnc32)CC1
6.48 | 6.62 | – | 6.62 | 6.66 | – | – | O=C1Nc2cccnc2N(C(=O)CN2CCN(Cc3ccccc3)CC2)c2ccccc21
< 4.52 | – | – | < 4.52 | – | – | – | CN1CCN(CC(=O)N2c3ccc(S(=O)(=O)NCCNC(=O)OC(C)(C)C)cc3C(=O)Nc3cccnc32)CC1
– | – | – | – | – | 7.62 | 7.62 | NCCCCCCCCCN1CCN(CC(=O)N2c3ccccc3C(=O)Nc3cccnc32)CC1
5.33 | 4.96 | – | 5.44 | – | – | – | CSc1ccc2c(c1)C(=O)Nc1cccnc1N2C(=O)CN1CCN(C)CC1
7.43 | 7.67 | – | 7.34 | 7.63 | – | – | CC(C)(C)OC(=O)NCCCCCCN1CCN(CC(=O)N2c3ccccc3C(=O)Nc3cccnc32)CC1
– | – | – | – | – | 7.37 | 7.12 | CC(=O)NCCCCCCCCCCN1CCN(CC(=O)N2c3ccccc3C(=O)Nc3cccnc32)CC1
5.36 | 5.23 | – | 5.18 | – | – | – | NCCC(=O)NCCN1CCN(CC(=O)N2c3ccccc3C(=O)Nc3cccnc32)CC1
< 4.00 | < 4.00 | – | < 4.00 | < 4.00 | – | – | O=C1Nc2cccnc2N(C(=O)CN2CCN(C(=O)c3ccccc3)CC2)c2ccccc21
5.51 | 5.76 | – | – | – | – | – | NCCCCN1CCN(CC(=O)N2c3ccccc3C(=O)Nc3cccnc32)CC1
5.93 | 5.23 | – | – | – | – | – | NCCCCCN1CCN(CC(=O)N2c3ccccc3C(=O)Nc3cccnc32)CC1
4.88 | 5.22 | – | 5.21 | – | – | – | CC(C)(C)OC(=O)NCCC(=O)NCCN1CCN(CC(=O)N2c3ccccc3C(=O)Nc3cccnc32)CC1
5.78 | 5.86 | – | – | – | – | – | C#CCN1CCN(CC(=O)N2c3ccccc3C(=O)Nc3cccnc32)CC1
5.92 | 5.52 | – | 5.71 | 5.55 | – | – | NCCN1CCN(CC(=O)N2c3ccccc3C(=O)Nc3cccnc32)CC1
– | – | – | – | – | 7.24 | 7.18 | NCCCCCCCN1CCN(CC(=O)N2c3ccccc3C(=O)Nc3cccnc32)CC1
– | – | – | – | – | 7.93 | 7.80 | NCCCCCCCCCCN1CCN(CC(=O)N2c3ccccc3C(=O)Nc3cccnc32)CC1
< 4.00 | < 4.00 | – | < 4.00 | < 4.00 | – | – | CC(=O)N1CCN(CC(=O)N2c3ccccc3C(=O)Nc3cccnc32)CC1
– | – | – | – | – | 7.59 | 7.70 | NCCCCCCCCN1CCN(CC(=O)N2c3ccccc3C(=O)Nc3cccnc32)CC1
6.17 | 5.60 | – | 6.01 | 5.59 | – | – | CC(=O)NCCN1CCN(CC(=O)N2c3ccccc3C(=O)Nc3cccnc32)CC1
4.40 | 4.46 | – | < 4.00 | – | – | – | CC(=O)NCCC(=O)NCCN1CCN(CC(=O)N2c3ccccc3C(=O)Nc3cccnc32)CC1
5.24 | 5.49 | – | 5.02 | – | – | – | O=C1Nc2cccnc2N(C(=O)CN2CCN(CCO)CC2)c2ccccc21
